Results as given in ChEMBL document CHEMBL3227926, “2-Mercaptoacetamidines as gastric antisecretory agents” (J Med Chem, 1979).

Legend:
Canis familiaris [1] = assay: Toxicity in beagle dog assessed as tachycardia administered directly into stomach via gastric cannula; type: organism-based, Canis lupus familiaris; settings: in vivo, other
Canis familiaris [2] = assay: Inhibition of gastrin tetrapeptide-induced gastric secretion in beagle dog at 8 mg/kg administered directly into stomach via gastric cannula measured after 2 hrs of stimulation; type: functional; settings: Canis lupus familiaris
Summary of the method: (§1)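 Conscious female beagles (5-9 kg) with chronic gastric fistula. Dose in 50 mL 1% methylcellulose was put into the stomach via the cannula 1 h before gastrin tetrapeptide 64 µg/kg sc (from 640 µg/mL in 30% Me2SO); controls got vehicle. Juice was collected for 2 h. Volume was measured, titratable acid obtained by titration to pH 7 with 0.01 N NaOH, and total acid taken as volume × concentration.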

Canis familiaris [3] = assay: Toxicity in beagle dog assessed as gastric bleeding administered directly into stomach via gastric cannula; type: organism-based, Canis lupus familiaris; settings: in vivo, other
Canis familiaris [4] = assay: Toxicity in beagle dog assessed as emesis administered directly into stomach via gastric cannula; type: organism-based, Canis lupus familiaris; settings: in vivo, other
Canis familiaris [5] = assay: Inhibition of gastrin tetrapeptide-induced gastric secretion in beagle dog at 16 mg/kg administered directly into stomach via gastric cannula measured after 2 hrs of stimulation; type: functional; settings: Canis lupus familiaris; summary of the method: as §1
Canis familiaris [6] = assay: Inhibition of gastrin tetrapeptide-induced gastric secretion in beagle dog at 4 mg/kg administered directly into stomach via gastric cannula measured after 2 hrs of stimulation; type: functional; settings: Canis lupus familiaris; summary of the method: as §1

| Structure (SMILES) | Activity (Canis familiaris [1]) | inhibition in vivo at 8 mg/kg (Canis familiaris [2]) | Activity (Canis familiaris [3]) | Activity (Canis familiaris [4]) | inhibition in vivo at 16 mg/kg (Canis familiaris [5]) | inhibition in vivo at 4 mg/kg (Canis familiaris [6]) |
| --- | --- | --- | --- | --- | --- | --- |
| Cl.N=C(CSSCC(=N)NCC12CC3CC(CC(C3)C1)C2)NCC12CC3CC(CC(C3)C1)C2 | Toxic | 62% | Toxic | Toxic | 80% | – |
| Cl.N=C(CS)N1CCOCC1 | Toxic | 2% | Toxic | Toxic | 23% | – |
| Cl.N=C(CS)NC12CC3CC(CC(C3)C1)C2 | Toxic | 61% | Toxic | Toxic | 86% | – |
| Cl.N=C(CS)NC1C2CC3CC(C2)CC1C3 (configuration not stated) | Toxic | – | Toxic | Toxic | 85% | – |
| Cl.N=C(CS)NCC1C2CC3CC(C2)CC1C3 (configuration not stated) | Toxic | 67% | Toxic | Toxic | – | – |
| Cl.N=C(CS)NCCC12CC3CC(CC(C3)C1)C2 | Toxic | 61% | Toxic | Toxic | 100% | 0% |
| Cl.N=C(CS)NCCCC12CC3CC(CC(C3)C1)C2 | Toxic | 81% | Toxic | Toxic | – | 36% |
| Cl.N=C(CS)NCCCCC12CC3CC(CC(C3)C1)C2 | Toxic | 67% | Toxic | Toxic | – | 0% |
| Cl.N=C(CS)NCCCCCC12CC3CC(CC(C3)C1)C2 | Toxic | 9% | Toxic | Toxic | – | – |
| Cl.N=C(N)CS | Toxic | 89% | Toxic | Toxic | – | – |
| CC(C)NC(=N)CS.Cl | Toxic | 58% | Toxic | Toxic | – | – |
| CC(C)(C)CNC(=N)CS.Cl | Toxic | 95% | Toxic | Toxic | – | 25% |
| Cl.N=C(CS)NCC1CCCCC1 | Toxic | 86% | Toxic | Toxic | – | – |
| Cl.N=C(CS)NCC12CCC(CC1)C2 | Toxic | 91% | Toxic | Toxic | – | 0% |
| Cl.N=C(CS)NCC12CCC(CC1)CC2 | Toxic | 87% | Toxic | Toxic | – | 48% |
| Cl.N=C(CS)NCC12CCCC(CC1)C2 (configuration not stated) | Toxic | 95% | Toxic | Toxic | – | 0% |
| Cl.N=C(CS)NCC12CCCC(CCC1)C2 | Toxic | 67% | Toxic | Toxic | 23% | – |
| Cl.N=C(CS)NCC1CC2C3CCC(C3)C2C1 (configuration not stated) | Toxic | 70% | Toxic | Toxic | – | – |
| Cl.N=C(CS)NCC12CCC(C(=O)O)(CC1)CC2 | Toxic | 0% | Toxic | Toxic | – | – |
| Cl.N=C(CS)NCc1ccccc1 | Toxic | 83% | Toxic | Toxic | – | 29% |
| Cl.N=C(CS)NCc1ccncc1 | Toxic | 85% | Toxic | Toxic | – | – |
| Cl.N=C(CS)NCc1ccccn1 | Toxic | 82% | Toxic | Toxic | – | – |
| Cl.N=C(CS)NC/C=C/c1ccccc1 | Toxic | 53% | Toxic | Toxic | – | – |
| Cl.N=C(CS)NCC(c1ccccc1)c1ccccc1 | Toxic | 0% | Toxic | Toxic | 60% | – |
| Cl.N=C(CS)NC(c1ccccc1)c1ccccc1 | Toxic | – | Toxic | Toxic | 82% | – |
| Cl.N=C(CS)NC(c1ccccc1)c1ccc(Cl)cc1 (configuration not stated) | Toxic | – | Toxic | Toxic | 87% | – |
| Cl.N=C(CS)NC(Cc1ccccc1)c1ccccc1 (configuration not stated) | Toxic | – | Toxic | Toxic | 84% | – |

| Structure (SMILES) | Activity (Canis familiaris [1]) | inhibition in vivo at 8 mg/kg (Canis familiaris [2]) | Activity (Canis familiaris [3]) | Activity (Canis familiaris [4]) | inhibition in vivo at 16 mg/kg (Canis familiaris [5]) | inhibition in vivo at 4 mg/kg (Canis familiaris [6]) |
| --- | --- | --- | --- | --- | --- | --- |
| Cl.N=C(CS)NC1CCCC1 | Toxic | 100% | Toxic | Toxic | – | 63% |
| Cl.N=C(CS)NC1CCCCC1 | Toxic | 79% | Toxic | Toxic | – | 37% |
| Cl.N=C(CS)NC1Cc2ccccc2C1 | Toxic | – | Toxic | Toxic | 100% | – |
| Cl.N=C(CS)NC1CCc2ccccc21 (configuration not stated) | Toxic | 20% | Toxic | Toxic | 85% | – |
| Cl.N=C(CS)NC1c2ccccc2-c2ccccc21 | Toxic | – | Toxic | Toxic | 0% | – |
| Cl.N=C(CS)Nc1ccccc1 | Toxic | – | Toxic | Toxic | 0% | – |
| Cl.N=C(CS)Nc1cccc2ccccc12 | Toxic | – | Toxic | Toxic | 64% | – |
| Cl.N=C(CS)Nc1cccc2c1CCCC2 | Toxic | – | Toxic | Toxic | 14% | – |
| CN(C)C(=N)CS.Cl | Toxic | 62% | Toxic | Toxic | – | 0% |
| CN(Cc1ccccc1)C(=N)CS.Cl | Toxic | – | Toxic | Toxic | 0% | – |
| Cl.N=C(CS)N1CC2CCC(CC2)C1 | Toxic | – | Toxic | Toxic | 92% | – |
| O=C(CS)NCc1ccccc1 | Toxic | 0% | Toxic | Toxic | – | – |
| O=C(CS)NC1CCCCC1 | Toxic | 0% | Toxic | Toxic | – | – |
| O=C(CS)NC12CC3CC(CC(C3)C1)C2 | Toxic | – | Toxic | Toxic | 58% | – |
| CC(S)C(=N)NCC(C)(C)C.Cl (configuration not stated) | Toxic | 0% | Toxic | Toxic | 28% | – |
| CC(C)(C)CNC(=N)CCCS.Cl | Toxic | 11% | Toxic | Toxic | – | – |
| Cl.N=C(CSSCC(=N)NCc1ccccc1)NCc1ccccc1 | Toxic | – | Toxic | Toxic | – | 84% |
| CC(C)(C)CNC(=N)CCSSCCC(=N)NCC(C)(C)C.Cl | Toxic | 21% | Toxic | Toxic | 75% | – |
| Cl.N=C(CCSSCCC(=N)NCc1ccccc1)NCc1ccccc1 | Toxic | – | Toxic | Toxic | 42% | – |
| CC(C)(C)CNC(=N)CO.Cl | Toxic | 22% | Toxic | Toxic | 61% | – |
| Cl.N=C(CO)NCc1ccccc1 | Toxic | – | Toxic | Toxic | 0% | – |
| CC(=N)NCc1ccccc1.Cl | Toxic | – | Toxic | Toxic | 19% | – |
| CC(=N)NC1CCCCC1 | Toxic | – | Toxic | Toxic | 0% | – |
| Cl.N=C(CS)N[C@@H]1C[C@H]2CC[C@H]1C2 (relative stereo) | Toxic | 94% | Toxic | Toxic | – | – |
| CSCC(=N)NC[C@@H]1C[C@H]2CC[C@H]1C2 (relative stereo) | Toxic | 35% | Toxic | Toxic | – | – |
| Cl.N=C(CS)NC[C@@H]1C[C@H]2CC[C@H]1C2 (relative stereo; 15) | Toxic | – | Toxic | Toxic | – | – |
